Calls of active or inactive are those of the source. The rule behind the calls is not given here.
Columns and labels:
HEK293 = experiment: Cytotoxicity against human HEK293 cells assessed as reduction in cell viability measured after 24 hrs by MTT assay; assay type: cell-based; settings: HEK293, 24 h
Rattus norvegicus [1] = experiment: Induction of hyperlocomotor activity in restraint stress induced anxiety Wistar rat model assessed as increase in total lines crossed at 2 mg/kg, po measured after 30 mins by open field test; assay type: functional, organism-based
Procedure, shortened: (§1)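 Restraint stress was applied by immobilization in a plastic restrainer for 2 h/day over 14 days. Rats received 2 mg/kg 30 min before the open field test, six per group. Inner zone time was scored as the anxiety measure and the number of total lines crossed as locomotor activity. Groups were compared with nonstressed vehicle and stressed vehicle groups.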

Rattus norvegicus [2] = experiment: Anxiolytic activity in restraint stress induced anxiety Wistar rat model assessed as decrease in anxiety index at 2 mg/kg, po measured after 30 mins by elevated plus maze test; assay type: functional, organism-based
Procedure, shortened: (§2)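 Rats were stressed by immobilization in a plastic restrainer for 2 h/day for 14 days. Test compounds were given at 2 mg/kg 30 min before the elevated plus maze, six rats per group. Read-outs were percent open arm entry, percent open arm time and anxiety index (higher index means more anxiety). Groups were compared with nonstressed vehicle and stressed vehicle groups.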

Rattus norvegicus [3] = experiment: Anxiolytic activity in restraint stress induced anxiety Wistar rat model assessed as increase in open arm entry at 2 mg/kg, po measured after 30 mins by elevated plus maze test; assay type: functional, organism-based; procedure, shortened: as §2
Rattus norvegicus [4] = experiment: Anxiolytic activity in restraint stress induced anxiety Wistar rat model assessed as increase in time spent in open arm at 2 mg/kg, po measured after 30 mins by elevated plus maze test; assay type: functional, organism-based; procedure, shortened: as §2
Rattus norvegicus [5] = experiment: Anxiolytic activity in restraint stress induced anxiety Wistar rat model assessed as increase in time spent in inner zone at 2 mg/kg, po measured after 30 mins by open field test; assay type: functional, organism-based; procedure, shortened: as §1
[6] = Effect on locomotor activity in normal Wistar rat assessed as effect on total open arm entry at 2 mg/kg, po measured after 30 mins by elevated plus maze test; settings: in vivo, 0.5 h
Rattus norvegicus [7] = experiment: Anxiolytic activity in restraint stress induced anxiety Wistar rat model assessed as decrease in time spent in outer zone at 2 mg/kg, po measured after 30 mins by open field test; assay type: functional, organism-based
Procedure, shortened: (§3)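 Open field test in rats stressed by immobilisation in a plastic restrainer for 2 h/day for 14 days, with non-stressed controls. Animals received 2 mg/kg acutely 30 min before testing, six rats per group. Readouts were inner zone time, outer zone time, total lines crossed (locomotion) and rearing (exploration).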

Rattus norvegicus [8] = experiment: Anxiolytic activity in restraint stress induced anxiety Wistar rat model assessed as decrease in rearing behaviour at 2 mg/kg, po measured after 30 mins by open field test; assay type: functional, organism-based; procedure, shortened: as §3

COc1cc2c(c(OC)c1)CNc1ccccc1C2
IC50 (HEK293): 6.44 µM

COc1ccc2c(c1)Cc1cc(F)ccc1NC2
IC50 (HEK293): 0.16 µM
Activity (Rattus norvegicus [1]): Active
Activity (Rattus norvegicus [2]): Active
Activity (Rattus norvegicus [3]): Active
Activity (Rattus norvegicus [4]): Active
Activity (Rattus norvegicus [5]): Active
Activity [6]: Non-Toxic

c1ccc(Oc2ccc3c(c2)Cc2ccccc2NC3)cc1
IC50 (HEK293): 4.43 µM

COc1ccc2c(c1)Cc1cc3c(cc1NC2)OCO3
IC50 (HEK293): 14.5 µM

Fc1cccc2c1NCc1ccc(Oc3ccccc3)cc1C2
IC50 (HEK293): 13.7 µM
Activity (Rattus norvegicus [1]): Active
Activity (Rattus norvegicus [2]): Active
Activity (Rattus norvegicus [3]): Active
Activity (Rattus norvegicus [4]): Active
Activity (Rattus norvegicus [5]): Active
Activity [6]: Non-Toxic

COc1ccc2c(c1)NCc1ccc(Oc3ccccc3)cc1C2
IC50 (HEK293): 2.12 µM

COc1ccc2c(c1)Cc1ccccc1NC2
IC50 (HEK293): 65.7 µM
Activity (Rattus norvegicus [1]): Active
Activity (Rattus norvegicus [2]): Active
Activity (Rattus norvegicus [3]): Active
Activity (Rattus norvegicus [4]): Active
Activity (Rattus norvegicus [5]): Active
Activity [6]: Non-Toxic

COc1ccc2c(c1)Cc1ccc(OC)cc1NC2
IC50 (HEK293): 1.09 µM

COc1ccc2c(c1)Cc1ccc(Cl)cc1NC2
IC50 (HEK293): 12.6 µM
Activity (Rattus norvegicus [1]): Active
Activity (Rattus norvegicus [2]): Active
Activity (Rattus norvegicus [3]): Active
Activity (Rattus norvegicus [4]): Active
Activity (Rattus norvegicus [5]): Active
Activity [6]: Non-Toxic

COc1ccc2c(c1)Cc1cccc(F)c1NC2
IC50 (HEK293): 6.19 µM

COc1ccc2c(c1)CCc1ccccc1NC2
IC50 (HEK293): 14.1 µM

CN1C(=O)CN=C(c2ccccc2)c2cc(Cl)ccc21 [DIAZEPAM]
IC50 (HEK293): 87.9 µM
Activity (Rattus norvegicus [1]): Active
Activity (Rattus norvegicus [2]): Active
Activity (Rattus norvegicus [3]): Active
Activity (Rattus norvegicus [4]): Active
Activity (Rattus norvegicus [5]): Active
Activity (Rattus norvegicus [7]): Active
Activity (Rattus norvegicus [8]): Active

Clc1ccc2c(c1)NCc1ccc(Oc3ccccc3)cc1C2
IC50 (HEK293): 14.2 µM
Activity (Rattus norvegicus [1]): Active
Activity (Rattus norvegicus [2]): Active
Activity (Rattus norvegicus [3]): Active
Activity (Rattus norvegicus [4]): Active
Activity (Rattus norvegicus [5]): Active
Activity [6]: Non-Toxic

COc1ccc2c(c1)Cc1cc(Cl)ccc1NC2
IC50 (HEK293): 2.29 µM

COc1ccc2c(c1)Cc1c(F)cccc1NC2
IC50 (HEK293): 0.77 µM

From ChEMBL document CHEMBL4823325, “Synthesis of Benzoazepine Derivatives via Azide Rearrangement and Evaluation of Their Antianxiety Activities” (ACS Med Chem Lett, 2021)
